Assay outcomes from PubChem BioAssay.
In the library only some 1.5% were active in any assay of this set; here they are far more common.
Hep lipid drop: inhibitors of hepatocyte lipid droplet formation, primary screen, imaging, high-throughput imaging, BODIPY stain. inhibition, % at 6.5 µM. AML12 mouse hepatocytes, oleate lipid droplets. AID 1656, 2009. 240,000 compounds, 0.4% hits;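 active = lipid droplet intensity inhibited by at least 50%, with more than 500 cells counted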
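Assay system: AML12 mouse liver cells | Compound: 6.5 µM single-point dosing | Schedule: Overnight exposure | Technique: Fluorescence imaging, 20x objective, two fields per well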
STAT1 blocker: STAT1 signaling inhibitors, primary screen, cell-based, HTS, luciferase reporter. 200,000 compounds, 0.35% hits. NIH 3T3 STAT1-luciferase reporter, IFN-gamma, luminescence. inhibition, % at 5.5 µM. AID 920, 2007;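 active = inhibition above a set limit, the mean inhibition across all tested compounds plus 3 SD, cut at about 34% in these data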
Platelet DG rel: inhibitors of platelet dense granule secretion, primary screen, cell-based, MLPCN, human platelets; human platelet-rich plasma, SFLLRN dense granule ATP release, luminescence; inhibition, %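 (compounds screened at 7.5 µM in platelet-rich plasma)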; 300,000 compounds, 0.22% hits;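 active = mean replicate score, as percent of positive control, at or above 50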
H9c2 TAG inh: inhibitors of triacylglycerol accumulation, primary screen, cell-based, uHTS, fluorescence, H9c2; H9c2 cells, Nile Red lipid (TAG) fluorescence; cells loaded with 200 µM oleic acid; inhibition, % at 12.5 µM; 230,000 compounds, 0.66% hits; AID 651582, 2012;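 active = pattern-corrected inhibition of lipid staining of at least 50% with the nuclear-stain viability signal not falling by more than 50%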
PPC-1+TRAIL kill: compounds killing PPC-1 cancer cells with TRAIL present, primary screen, TRAIL potentiator project, ATPLite luminescence, uHTS | PPC-1 cells + TRAIL, ATPLite viability luminescence | cell killing (% activity), % at 4 µM or 5 µM | 220,000 compounds, 0.41% hits | AID 1443, 2008;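 active = cell killing above 50% in the first pass at 4 µM, then a duplicate retest at 5 µM averaging 50% or more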
STAT3 inh: IL-6 driven STAT3 reporter inhibitors, primary screen, U3A cells, luciferase, luminescence, MLSCN library | IL-6 STAT3-luciferase reporter; host cell line lacks STAT1 | inhibition, % at 5.5 µM | 190,000 compounds, 0.89% hits;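 active = inhibition above the mean inhibition across all screened compounds plus 3 SD, cut at about 44% in these data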
H9c2 TAG conf: triacylglycerol accumulation inhibitors, retest, confirmation, cell-based, single concentration, Nile Red fluorescence, H9c2; shares compounds with H9c2 TAG inh; H9c2 lipid accumulation; cells loaded with 200 µM oleic acid; inhibition, % at 12.5 µM; 990 compounds, 71% hits; AID 651629, 2012;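 active = mean inhibition across replicates of 40% or more; inactive = mean inhibition below 40%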
Numbers stand for hits; i = inactive; nt = no result given.

SMILES	Hep lipid drop	STAT1 blocker	Platelet DG rel	H9c2 TAG inh	PPC-1+TRAIL kill	STAT3 inh	H9c2 TAG conf
COc1ccc(NC(=O)c2cc(C3CCCCN3C(=O)c3ccc(NC(C)=O)cc3)on2)c(C)c1 (stereo unspecified)	nt	nt	nt	i	nt	nt	nt
CCCCOc1ccc(NC(=O)C(=O)NCCC2=CCCCC2)cc1	i	i	i	63.7	i	i	i
CC(=O)Nc1cccc(-c2ccnc3c2CC(C)(C(=O)NCc2ccc(N(C)C)cc2)O3)c1 (stereo unspecified)	nt	nt	nt	57	nt	nt	54
COCCNC(=O)C1CCCN(C(=O)c2nc3ccccc3s2)CC1 (stereo unspecified)	nt	nt	nt	i	nt	nt	nt
CC1(C(=O)Nc2ccc3c(c2)OCO3)Cc2c(-c3cccc(C(N)=O)c3)ccnc2O1 (stereo unspecified)	nt	nt	nt	59	nt	nt	69
CC(=O)N1CCc2c(sc(NC(=O)C3CC3)c2-c2nc3ccccc3s2)C1	i	i	i	i	i	i	nt
CCc1ccccc1NC(=O)CNC(=O)CCC(=O)c1cc(C)sc1C	nt	nt	nt	i	nt	nt	nt
O=C(NCc1ccc2c(c1)OCO2)c1cc(-c2ccccn2)nc2ccccc12	58	i	i	53	i	i	i
O=C(CCCn1c(=S)[nH]c2cc3c(cc2c1=O)OCO3)N1CCN(c2ccccc2)CC1	nt	i	i	i	i	i	nt
O=C(Cc1ccccc1F)Nc1cccc(S(=O)(=O)N2CCCCC2)c1	nt	nt	nt	i	nt	nt	nt
Cc1ccc(CN(C(=O)c2csnn2)C(C(=O)NC2CCCC2)c2ccc(C)o2)cc1 (stereo unspecified)	i	i	i	51.2	i	i	42.5
COc1ccc(Br)cc1/C=N/NC(=O)c1cc(Br)ccc1O	i	i	i	nt	i	i	nt
CS(=O)(=O)Oc1ccc2c(c1)O/C(=C\C=C\c1ccccc1)C2=O	i	nt	i	54.3	i	nt	i
O=C(Nc1nc(-c2ccccc2)cs1)C1CCCN(S(=O)(=O)c2cccc([N+](=O)[O-])c2)C1 (stereo unspecified)	i	i	i	62	i	i	47
CCOc1ccc(S(=O)(=O)N(C)c2ccc(OCC(=O)Nc3nccs3)cc2)cc1	i	i	i	i	i	i	nt
O=S(=O)(CCNCc1ccco1)NC1CCCCC1	nt	nt	nt	i	nt	nt	nt
COc1cc(-c2nc3c(c(C)nn3-c3ccccc3)c3cc(OC)c(OC)cc23)ccc1O	nt	i	i	61.8	i	i	58.5
COc1cc(OC)c2c(-c3ccccc3)cc(=O)oc2c1C(CCN1CCN(c2ccccc2)CC1)c1ccc(N(C)C)cc1 (stereo unspecified)	i	nt	i	53.9	i	nt	62.8
COc1ccc(C(CCN2CCN(c3ccccc3)CC2)c2c(OC)cc(OC)c3c(-c4ccccc4)cc(=O)oc23)cc1 (stereo unspecified)	i	nt	i	i	i	nt	nt
O=C(Nc1ccc2ccccc2c1)[C@@H]1C[C@H]1[C@@H](NP(=O)(c1ccccc1)c1ccccc1)c1ccccc1	i	i	nt	52.1	i	i	i
COc1cccc(NC(=O)C2(C)CCN2C(=O)C2CCCCC2)c1 (stereo unspecified)	nt	nt	nt	i	nt	nt	nt
Cc1cc(C)c(NC(=O)CSc2nc3ccc(NC(=O)CSc4nnnn4Cc4ccccc4)cc3s2)c(C)c1	nt	i	i	55.9	nt	i	41.6
CCOc1cc2[nH]c(=O)n(CCCCC(=O)N3CCCCCC3)c(=O)c2cc1OCC	i	i	i	63.1	i	i	i
CN(C)CCCNC(=O)C[C@H]1C[C@H](C(=O)N2CCCCC2)[C@@]2(CCc3ccccc3)c3[nH]c4cc(-c5ccco5)ccc4c3CCN2C1=O	nt	nt	nt	57.0	nt	nt	70.2
CCCCN(Cc1cccs1)S(=O)(=O)c1ccc(-c2ccc(=O)[nH]n2)s1	i	nt	i	nt	nt	nt	nt
SMILES	Hep lipid drop	STAT1 blocker	Platelet DG rel	H9c2 TAG inh	PPC-1+TRAIL kill	STAT3 inh	H9c2 TAG conf
CCc1noc(C)c1C(=O)NNC(=O)COc1ccccc1C	nt	nt	nt	i	nt	nt	nt
COc1cc(OC)nc(C(NC(=O)C2CCN(Cc3c[nH]c4ccccc34)CC2)c2ccc(Cl)cc2)n1 (stereo unspecified)	nt	nt	nt	i	nt	nt	nt
O=C(CCl)Nc1cc2[nH]c(=O)[nH]c2cc1Br	i	i	i	51	i	i	69
CC(C)n1cc(/C=C2/NC(=O)N(c3cccc(Cl)c3)C2=O)c2ccccc21	i	i	i	54.8	i	i	i
CC(C)(C)NC(=O)C(c1ccc(-c2ccccc2)cc1)N(C[C@H]1CC[C@@H]([C@@H]2CC[C@H](CO)O2)O1)C(=O)c1ccc2ccccc2c1 (stereo partly specified)	nt	nt	nt	65	nt	nt	82
COc1cccc(NS(=O)(=O)c2ccc3c(c2)CCN3C(C)=O)c1	i	nt	i	nt	nt	nt	nt
COc1ccc(-c2nn(-c3ccccc3)cc2/C=C/C(=O)OCC(=O)Nc2ccccc2C#N)cc1	nt	i	i	67	i	i	77
Cc1c(C(=O)N2CC3(CC(c4cccc(NC(=O)CC(c5ccccc5)c5ccccc5)c4)=NO3)C[C@@H]2C(N)=O)cc([N+](=O)[O-])cc1[N+](=O)[O-] (stereo partly specified)	i	nt	i	54	i	nt	43
Cc1noc(C)c1C(=O)OC(C)C(=O)c1c[nH]c2ccccc12 (stereo unspecified)	nt	nt	nt	i	nt	nt	nt
CCCCCCn1c(=O)[nH]c2c(c1=O)CCC2	i	nt	i	i	i	nt	nt
CC1(C)CCCN(Cc2c(O)ccc3c(=O)c(-c4nc5ccccc5s4)c(N)oc23)C1	i	nt	i	55.4	i	nt	67.8
CC(=O)Nc1ccc(NC2=Nc3ccccc3N3C2=Nc2c(c(C)nn2-c2ccccc2)C3c2ccccc2)cc1 (stereo unspecified)	nt	i	i	54	i	i	43
CC(=O)c1cc2c(cc1C)CCCC2(C)C	nt	nt	nt	i	nt	nt	nt
O=C(NCc1ccc(F)cc1)c1cc(C2CCCN(C(=O)c3ccc4ccccc4c3)C2)on1 (stereo unspecified)	nt	nt	nt	i	nt	nt	nt
COc1cccc(/C=N/Nc2snc(SC)c2C#N)c1	nt	i	nt	i	i	i	nt
C=CC[C@@H](CC(=O)N(CCO)Cc1ccccc1)C(=O)N[C@H](COC(=O)[C@@H](CC=C)Cc1ccc(F)cc1)Cc1ccccc1	nt	nt	nt	59	nt	nt	68
O=C(NCc1cccnc1)c1csc([C@H]2C[C@H](O)[C@@H](CO)O2)n1	nt	nt	nt	i	nt	nt	nt
